# Measured values taken from ChEMBL document CHEMBL1141440, “Sesquiterpene lactones from the roots of Ferula varia and their cytotoxic activity” (J Nat Prod, 2007).
# Columns and labels:
# [1] = system: KB; test: Cytotoxicity against human KB cells; format: functional, cell-based
# Summary of the method: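 KB human epidermoid carcinoma cells were grown in DMEM with 10% FBS at 37 °C under humidified 5% CO2. Cytotoxicity was given as IC50 in µg/mL.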
# [2] = Cytotoxicity against doxorubicin-resistant human K562/Adr cells; format: functional, cell-based
# Summary of the method: (§1)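 K562/Adr cells, a doxorubicin-resistant leukemia line, were grown in RPMI1640 with 10% FBS and 0.5 µM doxorubicin at 37 °C under humidified 5% CO2. Cytotoxicity was expressed as IC50 in µg/mL.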
# [3] = system: K562; test: Cytotoxicity against multidrug-resistant human K562 cells; format: functional, cell-based; settings: in the assay text read “human K562 cells” for “multidrug-resistant human K562 cells”; summary of the method: as §1
# [4] = system: COLO 205; test: Cytotoxicity against human COLO205 cells; format: functional, cell-based
# Summary of the method: (§2)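 MCF7 breast and COLO205 colon carcinoma cells were cultured in RPMI1640 with 10% FBS at 37 °C in humidified 5% CO2-95% air. Cytotoxicity was read as IC50 in µg/mL.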
# [5] = system: MCF7; test: Cytotoxicity against human MCF7 cells; format: functional, cell-based; summary of the method: as §2
# [6] = Cytotoxicity against multidrug-resistant human KB-C2 cells; format: functional, cell-based
# Summary of the method: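 KB-C2, a multidrug-resistant KB subline, was maintained in DMEM with 10% FBS and 5 µM colchicine at 37 °C under humidified 5% CO2. Cytotoxicity was reported as IC50 in µg/mL.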
# [7] = molecular target: ATP-dependent translocase ABCB1 (Homo sapiens, UniProt P08183); test: Effect on P-glycoprotein expressed in KB-C2 cells assessed as increase in accumulation of rhodamine 123 at 50 uM; format: cell-based; settings: kb-c2, 50 µM
# ATP-dependent translocase ABCB1, sequence (P08183 whole entry): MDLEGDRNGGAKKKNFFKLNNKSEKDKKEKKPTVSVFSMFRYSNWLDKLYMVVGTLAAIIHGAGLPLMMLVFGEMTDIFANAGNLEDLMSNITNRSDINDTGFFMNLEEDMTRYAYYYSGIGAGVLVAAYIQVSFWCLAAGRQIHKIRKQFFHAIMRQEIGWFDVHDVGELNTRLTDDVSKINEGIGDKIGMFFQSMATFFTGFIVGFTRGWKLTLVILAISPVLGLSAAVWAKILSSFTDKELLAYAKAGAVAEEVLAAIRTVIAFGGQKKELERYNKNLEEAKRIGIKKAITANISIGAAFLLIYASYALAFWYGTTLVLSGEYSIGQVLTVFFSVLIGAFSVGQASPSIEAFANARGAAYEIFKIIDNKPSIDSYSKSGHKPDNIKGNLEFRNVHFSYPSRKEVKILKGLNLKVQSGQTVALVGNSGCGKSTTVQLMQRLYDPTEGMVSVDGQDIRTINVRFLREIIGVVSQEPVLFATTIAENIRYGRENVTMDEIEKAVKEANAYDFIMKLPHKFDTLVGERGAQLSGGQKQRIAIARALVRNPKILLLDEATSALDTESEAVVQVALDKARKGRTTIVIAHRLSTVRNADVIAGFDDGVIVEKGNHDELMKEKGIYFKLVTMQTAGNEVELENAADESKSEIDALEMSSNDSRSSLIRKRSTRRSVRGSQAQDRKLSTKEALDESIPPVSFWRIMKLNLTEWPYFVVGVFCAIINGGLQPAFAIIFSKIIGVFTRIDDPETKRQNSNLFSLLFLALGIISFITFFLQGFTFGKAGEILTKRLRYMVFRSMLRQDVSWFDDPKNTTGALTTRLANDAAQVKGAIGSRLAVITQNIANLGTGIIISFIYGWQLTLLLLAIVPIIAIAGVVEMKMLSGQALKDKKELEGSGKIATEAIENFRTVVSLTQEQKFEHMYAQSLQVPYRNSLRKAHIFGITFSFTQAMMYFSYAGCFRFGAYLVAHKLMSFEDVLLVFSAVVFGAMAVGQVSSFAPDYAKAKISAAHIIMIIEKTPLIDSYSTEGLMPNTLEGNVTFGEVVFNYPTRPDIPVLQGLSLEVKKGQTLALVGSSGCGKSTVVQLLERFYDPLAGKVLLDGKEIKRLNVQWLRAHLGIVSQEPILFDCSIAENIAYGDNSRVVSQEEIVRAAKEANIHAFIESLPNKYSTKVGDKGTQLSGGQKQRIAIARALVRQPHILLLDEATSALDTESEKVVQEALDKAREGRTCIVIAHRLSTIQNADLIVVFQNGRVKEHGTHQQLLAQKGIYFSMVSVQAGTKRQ
# Summary of the method: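 For P-gp substrate accumulation, KB-C2 cells were incubated 2 h with 20 µM rhodamine 123 plus sample, then washed and lysed in 0.1% Triton X-100 in PBS. Retained fluorescence was measured and accumulation expressed as a percentage increase.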
# [8] = Cytotoxicity against multidrug-resistant human KB-C2 cells in presence of 2.5 uM colchicine; format: functional, cell-based
# Summary of the method: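 KB-C2 cells were kept in DMEM with 10% FBS and 5 µM colchicine, then tested for cytotoxicity with 2.5 µM colchicine added during exposure to samples. IC50 was given in µg/mL.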
Compound,IC50 [1] [µg/mL],IC50 [2] [µg/mL],IC50 [3] [µg/mL],IC50 [4] [µg/mL],IC50 [5] [µg/mL],IC50 [6] [µg/mL],Activity [7] [%],IC50 [8] [µg/mL]
C=C1[C@@H](OC(=O)C(C)CC)C=C[C@@]2(C)CC[C@@H]3[C@@H](OC(=O)[C@@H]3C)[C@H]12 (some centres not stated),> 100,> 100,> 100,> 100,> 100,> 100,–,–
C=C1[C@H]2O[C@H]2[C@@H](OC(=O)/C(C)=C/C)[C@@]2(C)CC[C@@H]3[C@@H](OC(=O)[C@@]3(O)COC(=O)/C(C)=C\C)[C@H]12,91.4,> 100,> 100,> 100,> 100,98,169,48.3
C=C1C=C[C@@H](OC(=O)/C(C)=C/C)[C@@]2(C)CC[C@@H]3[C@@H](OC(=O)[C@]3(C)O)[C@H]12,> 100,> 100,> 100,> 100,> 100,> 100,–,–
C=C1C(=O)O[C@@H]2[C@H]1CC[C@]1(C)[C@H](OC(=O)/C(C)=C/C)C=CC(=C)[C@@H]21 [DEHYDROOOPODIN],46.1,> 100,36.8,–,–,56.9,–,55.8
C/C=C(\C)C(=O)O[C@H]1C[C@](C)(O)C2CC=C(C)[C@H]2[C@@H]2OC(=O)[C@H](C)[C@@H]21 (some centres not stated),> 100,> 100,> 100,> 100,> 100,> 100,114,25.4
C=C1C=C[C@@H](OC(=O)/C(C)=C/C)[C@@]2(C)CC[C@@H]3[C@@H](OC(=O)[C@@H]3C)[C@H]12 [OOPODIN],34.7,25.4,35.1,–,–,24.7,–,13.8
COc1cccc2c1C(=O)c1c(O)c3c(c(O)c1C2=O)C[C@@](O)(C(=O)CO)C[C@@H]3O[C@H]1C[C@H](N)[C@H](O)[C@H](C)O1 [DOXORUBICIN],0.22,15.3,0.45,–,–,> 100,–,–
